Active and inactive are the calls of the source. No cut-off for these calls is given here.
What was measured:
Format in all cases: functional
[1] = Antioxidant activity assessed as trolox equivalents of ABTS radical scavenging activity at 0 min by TEAC assay
Summary of the method: (§1)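 ABTS•+ scavenging run per an earlier published method. Standard curve built from six 1:2 serial dilutions of a 500 μg/mL stock solution. Activity expressed as Trolox equivalent antioxidant capacity (TEAC), read at 5 min intervals from 0 to 40 min after starting incubation with the radical. Seven technical replicates.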

[2] = Antioxidant activity assessed as trolox equivalents of ABTS radical scavenging activity at 40 mins by TEAC assay; summary of the method: as §1
[3] = Antioxidant activity assessed as trolox equivalents of ABTS radical scavenging activity at 5 mins by TEAC assay; summary of the method: as §1
[4] = Antioxidant activity assessed as trolox equivalents of ABTS radical scavenging activity at 10 mins by TEAC assay; summary of the method: as §1
[5] = system: Radical scavenging activity; test: Antioxidant activity assessed as DPPH radical scavenging activity
[6] = Antioxidant activity assessed as trolox equivalents of ABTS radical scavenging activity at 35 mins by TEAC assay; summary of the method: as §1
[7] = Antioxidant activity assessed as trolox equivalents of ABTS radical scavenging activity at 20 mins by TEAC assay; summary of the method: as §1
[8] = Antioxidant activity assessed as trolox equivalents of ABTS radical scavenging activity at 30 mins by TEAC assay; summary of the method: as §1
[9] = Antioxidant activity assessed as trolox equivalents of ABTS radical scavenging activity at 25 mins by TEAC assay; summary of the method: as §1
[10] = Antioxidant activity assessed as trolox equivalents of ABTS radical scavenging activity at 15 mins by TEAC assay; summary of the method: as §1

## O=C(O)CC(=O)O[C@@H]1C[C@@](O)(C(=O)O)C[C@@H](OC(=O)/C=C/c2ccc(O[C@@H]3O[C@H](COC(=O)[C@]4(O)C[C@@H](O)[C@@H](O)[C@H](OC(=O)/C=C/c5ccc(O)c(O)c5)C4)[C@@H](O)[C@H](O)[C@H]3O)c(O)c2)[C@@H]1O
[1]
  Activity: -0.31
[2]
  Activity: 2.56
[3]
  Activity: 1.61
[4]
  Activity: 1.85
[5]
  Activity: Active
[6]
  Activity: 2.5
[7]
  Activity: 2.26
[8]
  Activity: 2.42
[9]
  Activity: 2.49
[10]
  Activity: 2.1

## O=C(/C=C/c1ccc(O)c(O)c1)O[C@@H]1C[C@](O)(C(=O)O)C[C@@H](O)[C@H]1O
[1]
  Activity: -0.31
[2]
  Activity: 2.56
[3]
  Activity: 1.61
[4]
  Activity: 1.85
[5]
  Activity: Active
[6]
  Activity: 2.5
[7]
  Activity: 2.26
[8]
  Activity: 2.42
[9]
  Activity: 2.49
[10]
  Activity: 2.1

## O=C(/C=C/c1ccc(O[C@@H]2O[C@H](COC(=O)[C@]3(O)C[C@@H](O)[C@@H](O)[C@H](OC(=O)/C=C/c4ccc(O)c(O)c4)C3)[C@@H](O)[C@H](O)[C@H]2O)c(O)c1)O[C@@H]1C[C@](O)(C(=O)O)C[C@@H](O)[C@H]1O
[1]
  Activity: 1.51
[2]
  Activity: 3.89
[3]
  Activity: 2.71
[4]
  Activity: 3.01
[5]
  Activity: Active
[6]
  Activity: 3.81
[7]
  Activity: 3.64
[8]
  Activity: 3.71
[9]
  Activity: 3.73
[10]
  Activity: 3.18
